Assay results reported in ChEMBL document CHEMBL6103596, “Design, Synthesis, and Biological Evaluation of BODIPY-Caged Resiquimod as a Dual-Acting Phototherapeutic” (J Med Chem, 2025).
The source made the active and inactive calls. No cut-off for these calls is given here.

Tests used:
AD293 = assay: Cytotoxicity against human AD293 cells assessed as cell viability at 0.1 to 10 uM incubated for 24 hrs by MTT assay; assay type: toxicity, cell-based; conditions: ad293, 24 h, dose 0.1-10 µM
Procedure, shortened: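 AD293 cells seeded at 4 × 10^4 cells/well in DMEM with 10% FBS. Next day, compound (100 nM, 1 μM, 10 μM) or vehicle added in serum-free DMEM for 24 h, no irradiation. MTT (5 mg/mL reagent) added for 3 h at 37 °C, formazan dissolved in DMSO, absorbance read at 590 nm. Triplicate wells, four independent experiments.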

[1] = Photorelease activity of the compound in aqueous solution at 30 uM under 647 nm 400mW LED light by 1H NMR spectroscopy analysis; assay type: ADME; conditions: buffer, time 10-40 min
[2] = Dark toxicity in human A549 cells assessed as cell viability at 10 uM under dark condition and measured after 72 hrs by CCK-8 method relative to control; assay type: cell-based; conditions: read-out: Activity
Procedure, shortened: (§1)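 A549, HaCaT and HeLa cells seeded at 2 × 10^3 cells/well in phenol red-free DMEM with 10% FBS. After 24 h, medium replaced with 1% DMSO containing 10 μM compound. After 90 min, one plate kept dark and one exposed to 530 or 650 nm LED (30 mW) for 15 min. Plates incubated 72 h, then CCK-8 read at 450 nm. Viability taken relative to dark control. Triplicates (HaCaT six).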

[3] = Thermal stability of compound in DMSO-d6 at 37.5 degree C measured after 1 day by 1H NMR spectroscopy analysis relative to control; assay type: physicochemical; conditions: 24 h
Procedure, shortened: (§2)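 Compound in DMSO-d6 followed by 1H NMR. Degradation taken from the intensity of three signals (one resiquimod, one BODIPY, and the linkage NH), each relative to the DMSO-d6 internal standard, and the three averaged.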

[4] = Induction of hydroxyl radical assessed as DMPO-OH radical adduct formation under dark condition measured after 10 mins by ESR spectra analysis; assay type: functional
Procedure, shortened: (§3)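 ESR spectra recorded with DMPO as spin trap to detect superoxide and/or hydroxyl radical adducts, before and after 10 min irradiation of compound.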

[5] = Induction of hydroxyl radical assessed as DMPO-OH radical adduct formation under light irradiation measured after 10 mins by ESR spectra analysis; assay type: functional; procedure, shortened: as §3
[6] = Photorelease activity of the compound in aqueous solution at 30 uM under dark condition by 1H NMR spectroscopy analysis; assay type: ADME; conditions: buffer
[7] = Photophysical property of the compound assessed as fluorescence quantum yield; assay type: physicochemical
[8] = Thermal stability of compound in DMSO-d6 at 37.5 degree C measured after 3 days by 1H NMR spectroscopy analysis relative to control; assay type: physicochemical; conditions: 72 h; time 3 day; procedure, shortened: as §2
[9] = Dark toxicity in human HeLa cells assessed as cell viability at 10 uM under dark condition and measured after 72 hrs by CCK-8 method relative to control; assay type: cell-based; conditions: read-out: Activity; procedure, shortened: as §1

For CCOCc1nc2c(NC(=O)OCC3=C4C(C)=CC(/C=C/c5ccc(OCCOCCOCCOC)cc5)=[N+]4[B-](C)(C)n4c(/C=C/c5ccc(OCCOCCOCCOC)cc5)cc(C)c43)nc3ccccc3c2n1CC(C)(C)O, the Activity (AD293) was “Non-toxic”, the Activity [1] was “Time-dependent-effect” and the viability at 72 h, 10 µM [2] was 2%. For the same compound, the Activity [3] was 7%, the Activity [4] was “inactive” and the Activity [5] was “inactive”. The Activity [6] was “Not_active”, the Activity [7] was 0.411 and the Activity [8] was 15%. It also gave a viability at 72 h, 10 µM [9] of 4%.
